# Assay results from ChEMBL document CHEMBL1909566, “Diverse metabolic profiles of a Streptomyces strain isolated from a hyper-arid environment” (2011).
# Legend:
# Type in all cases: functional
# Escherichia coli = experiment: Antibacterial activity against Escherichia coli ATCC 25922 after 18 hrs by […]; details: ATCC 25922, 18 h
# Summary of the method: (§1)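 Compounds were first screened by agar diffusion, with filter-paper disks of ampicillin (10 μg), oxolinic acid (2 μg) or oxytetracycline (30 μg) as positive controls. For MICs, strains were grown in Müller-Hinton broth to early stationary phase and diluted to OD600 = 0.005. Compound dilutions were added in DMSO (final 10%). Growth was read at OD620 after 18 h at 37 C, in duplicate with two independent cultures.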
# Listeria monocytogenes = experiment: Antibacterial activity against Listeria monocytogenes ATCC 19115 after 18 hrs by […]; details: ATCC 19115, 18 h; summary of the method: as §1
# Bacillus subtilis = experiment: Antibacterial activity against Bacillus subtilis NCTC 2116 after 18 hrs by […]; details: NCTC 2116, 18 h; summary of the method: as §1
# Staphylococcus aureus = experiment: Antibacterial activity against Staphylococcus aureus ATCC 25293 after 18 hrs by […]; details: ATCC 25923, 18 h, in the assay text read “ATCC 25923” for “ATCC 25293”; summary of the method: as §1
# Vibrio parahaemolyticus = experiment: Antibacterial activity against Vibrio parahaemolyticus NCTC 10441 after 18 hrs by […]; details: NCTC 10441, 18 h; summary of the method: as §1
MIC (Escherichia coli),MIC (Listeria monocytogenes),MIC (Bacillus subtilis),MIC (Staphylococcus aureus),Structure (SMILES),MIC (Vibrio parahaemolyticus)
> 20 µg/mL,6.3 µg/mL,3.1 µg/mL,0.4 µg/mL,CC/C=C/[C@H]1C/C=C/C=C\[C@H](O)C[C@@H](O)[C@@H](C)/C=C/C[C@@H](C)/C=C/C=C(C)/C=C/C(=O)O1 [CHAXALACTIN A],12.5 µg/mL
> 20 µg/mL,6.3 µg/mL,6.3 µg/mL,0.8 µg/mL,CC/C=C/[C@H]1C/C=C/C=C\[C@H](OC)[C@@H](O)[C@@H](O)[C@@H](C)/C=C/C[C@@H](C)/C=C/C=C(C)/C=C/C(=O)O1 [CHAXALACTIN C],12.5 µg/mL
> 20 µg/mL,5 µg/mL,5 µg/mL,0.2 µg/mL,CC/C=C/[C@H]1C/C=C/C=C\[C@H](O)[C@@H](O)[C@@H](O)[C@@H](C)/C=C/C[C@@H](C)/C=C/C=C(C)/C=C/C(=O)O1 [CHAXALACTIN B],20 µg/mL
